In ChEMBL document CHEMBL1221274, “Discovery and expanded SAR of 4,4-disubstituted quinazolin-2-ones as potent T-type calcium channel antagonists” (Bioorg Med Chem Lett, 2010):
Blank lines part the entries; values can stand above or below the molecule they belong to. Activity calls are given as the source filed them. The calls are words filed in the database; no cut-off is given here.

What was measured:
[1] = molecular target: Voltage-dependent T-type calcium channel subunit alpha-1I (Homo sapiens) (UniProt Q9P0X4); assay: Antagonist activity at Cav3.3 alpha1i by depolarized FLIPR assay; assay type: functional
[2] = molecular target: T1, PXR (nuclear receptor subfamily 1 group I member 2) (Homo sapiens, UniProt O75469); assay: PXR activation relative to rifampicin at 10 uM; settings: activation
T1 sequence (O75469 whole entry): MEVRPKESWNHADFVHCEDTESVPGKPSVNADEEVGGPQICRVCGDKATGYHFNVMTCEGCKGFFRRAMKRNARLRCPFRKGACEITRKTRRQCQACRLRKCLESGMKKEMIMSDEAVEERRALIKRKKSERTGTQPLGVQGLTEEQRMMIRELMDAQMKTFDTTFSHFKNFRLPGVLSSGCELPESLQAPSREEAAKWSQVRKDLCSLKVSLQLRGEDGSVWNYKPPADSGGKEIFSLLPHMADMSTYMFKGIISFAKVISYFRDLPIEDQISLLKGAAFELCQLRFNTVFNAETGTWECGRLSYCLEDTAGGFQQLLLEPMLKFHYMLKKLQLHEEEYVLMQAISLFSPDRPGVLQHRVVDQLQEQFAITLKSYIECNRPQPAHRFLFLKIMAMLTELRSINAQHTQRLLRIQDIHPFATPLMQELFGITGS

[3] = Metabolic stability in human liver microsome assessed as compound remaining after 60 mins; assay type: ADME; settings: liver microsomes, read-out: Stability
How it was run: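 Human liver microsomes (0.2 mg protein/mL) incubated with test compound at 1 µM plus NADPH cofactor at 37 °C for 30 or 60 min; percent parent compound remaining measured.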

[4] = molecular target: Voltage-dependent T-type calcium channel subunit alpha-1I (Homo sapiens) (UniProt Q9P0X4); assay: Antagonist activity at Cav3.3 alpha1i by hyperpolarized FLIPR assay; assay type: functional
[5] = molecular target: T2, Nuclear receptor subfamily 1 group I member 2 (Homo sapiens, UniProt O75469); assay: PXR activation relative to rifampicin at 10 uM; settings: 10 µM
T2 sequence (O75469 whole entry): T1 sequence (O75469 whole entry)

Rattus norvegicus [6] = assay: Effect on sleep-awake pattern in rat assessed as increase in delta sleep at 10 mg/kg, po for 16 hrs; assay type: functional, organism-based; set-up: dose 10 mg/kg
How it was run: (§1)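 Crossover rat study over seven days, n = 7 male rats. ECoG and EMG recorded for 16 h and scored as active wake, light sleep, delta sleep or REM, as minutes per 30 min bin (±SEM). Each time point compared by linear mixed-effects ANOVA.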

Homo sapiens [7] = species on record: Homo sapiens; assay: Effect on human Pgp-mediated drug transport assessed as efflux ratio of permeability from basolateral to apical over apical to basolateral side
[8] = Half life in dog; assay type: ADME, organism-based, Canis lupus familiaris; settings: in vivo
[9] = Plasma protein binding in rat; assay type: ADME, cell-free; settings: read-out: PPB (converted)
Cytochrome P450 3A4 = Cytochrome P450 3A4 (Homo sapiens, UniProt P08684); assay: Inhibition of CYP3A4; assay type: ADME; settings: TDE = time-dependent effect
[10] = Volume of distribution at steady state in monkey; assay type: ADME, organism-based, Macaca mulatta; settings: rhesus monkey, in vivo; read-out: Vdss
[11] = Volume of distribution at steady state in rat; assay type: ADME, organism-based; settings: in vivo, read-out: Vdss
Homo sapiens [12] = species on record: Homo sapiens; assay: Plasma protein binding in human; settings: read-out: PPB (converted)
Rattus norvegicus [13] = assay: Effect on sleep-awake pattern in rat assessed as decrease in REM sleep at 10 mg/kg, po for 16 hrs; assay type: functional, organism-based; set-up: dose 10 mg/kg; how it was run: as §1
[14] = Half life in rat; assay type: ADME, organism-based; settings: in vivo
Rattus norvegicus [15] = assay: Effect on sleep-awake pattern in rat assessed as decrease in active awake at 10 mg/kg, po for 16 hrs; assay type: functional, organism-based; set-up: dose 10 mg/kg; how it was run: as §1
[16] = Plasma clearance in dog; assay type: ADME, organism-based, Canis lupus familiaris
[17] = Plasma clearance in rat; assay type: ADME, organism-based
[18] = Oral bioavailability in rat; assay type: ADME, organism-based; settings: in vivo
Rattus norvegicus [19] = assay: Antiepileptic activity in […] rat assessed as inhibition of total seizures at 10 mg/kg, po after 4 hrs; assay type: functional
How it was run: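 Seizure suppression measured by EEG in WAG/Rij rats (absence epilepsy model) after oral dosing; total seizure time scored 4 h post dose and expressed as percent inhibition.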

[20] = Oral bioavailability in monkey; assay type: ADME, organism-based, Macaca mulatta; settings: rhesus monkey, in vivo
[21] = Volume of distribution at steady state in dog; assay type: ADME, organism-based, Canis lupus familiaris; settings: in vivo, read-out: Vdss
[22] = Half life in monkey; assay type: ADME, organism-based, Macaca mulatta; settings: rhesus monkey, in vivo
Rattus norvegicus [23] = species on record: Rattus norvegicus; assay: Effect on rat Pgp-mediated drug transport assessed as efflux ratio of permeability from basolateral to apical over apical to basolateral side
[24] = Plasma clearance in monkey; assay type: ADME, organism-based, Macaca mulatta; settings: rhesus monkey

Voltage-dependent T-type calcium channel subunit alpha-1I (Homo sapiens), sequence (Q9P0X4 whole entry): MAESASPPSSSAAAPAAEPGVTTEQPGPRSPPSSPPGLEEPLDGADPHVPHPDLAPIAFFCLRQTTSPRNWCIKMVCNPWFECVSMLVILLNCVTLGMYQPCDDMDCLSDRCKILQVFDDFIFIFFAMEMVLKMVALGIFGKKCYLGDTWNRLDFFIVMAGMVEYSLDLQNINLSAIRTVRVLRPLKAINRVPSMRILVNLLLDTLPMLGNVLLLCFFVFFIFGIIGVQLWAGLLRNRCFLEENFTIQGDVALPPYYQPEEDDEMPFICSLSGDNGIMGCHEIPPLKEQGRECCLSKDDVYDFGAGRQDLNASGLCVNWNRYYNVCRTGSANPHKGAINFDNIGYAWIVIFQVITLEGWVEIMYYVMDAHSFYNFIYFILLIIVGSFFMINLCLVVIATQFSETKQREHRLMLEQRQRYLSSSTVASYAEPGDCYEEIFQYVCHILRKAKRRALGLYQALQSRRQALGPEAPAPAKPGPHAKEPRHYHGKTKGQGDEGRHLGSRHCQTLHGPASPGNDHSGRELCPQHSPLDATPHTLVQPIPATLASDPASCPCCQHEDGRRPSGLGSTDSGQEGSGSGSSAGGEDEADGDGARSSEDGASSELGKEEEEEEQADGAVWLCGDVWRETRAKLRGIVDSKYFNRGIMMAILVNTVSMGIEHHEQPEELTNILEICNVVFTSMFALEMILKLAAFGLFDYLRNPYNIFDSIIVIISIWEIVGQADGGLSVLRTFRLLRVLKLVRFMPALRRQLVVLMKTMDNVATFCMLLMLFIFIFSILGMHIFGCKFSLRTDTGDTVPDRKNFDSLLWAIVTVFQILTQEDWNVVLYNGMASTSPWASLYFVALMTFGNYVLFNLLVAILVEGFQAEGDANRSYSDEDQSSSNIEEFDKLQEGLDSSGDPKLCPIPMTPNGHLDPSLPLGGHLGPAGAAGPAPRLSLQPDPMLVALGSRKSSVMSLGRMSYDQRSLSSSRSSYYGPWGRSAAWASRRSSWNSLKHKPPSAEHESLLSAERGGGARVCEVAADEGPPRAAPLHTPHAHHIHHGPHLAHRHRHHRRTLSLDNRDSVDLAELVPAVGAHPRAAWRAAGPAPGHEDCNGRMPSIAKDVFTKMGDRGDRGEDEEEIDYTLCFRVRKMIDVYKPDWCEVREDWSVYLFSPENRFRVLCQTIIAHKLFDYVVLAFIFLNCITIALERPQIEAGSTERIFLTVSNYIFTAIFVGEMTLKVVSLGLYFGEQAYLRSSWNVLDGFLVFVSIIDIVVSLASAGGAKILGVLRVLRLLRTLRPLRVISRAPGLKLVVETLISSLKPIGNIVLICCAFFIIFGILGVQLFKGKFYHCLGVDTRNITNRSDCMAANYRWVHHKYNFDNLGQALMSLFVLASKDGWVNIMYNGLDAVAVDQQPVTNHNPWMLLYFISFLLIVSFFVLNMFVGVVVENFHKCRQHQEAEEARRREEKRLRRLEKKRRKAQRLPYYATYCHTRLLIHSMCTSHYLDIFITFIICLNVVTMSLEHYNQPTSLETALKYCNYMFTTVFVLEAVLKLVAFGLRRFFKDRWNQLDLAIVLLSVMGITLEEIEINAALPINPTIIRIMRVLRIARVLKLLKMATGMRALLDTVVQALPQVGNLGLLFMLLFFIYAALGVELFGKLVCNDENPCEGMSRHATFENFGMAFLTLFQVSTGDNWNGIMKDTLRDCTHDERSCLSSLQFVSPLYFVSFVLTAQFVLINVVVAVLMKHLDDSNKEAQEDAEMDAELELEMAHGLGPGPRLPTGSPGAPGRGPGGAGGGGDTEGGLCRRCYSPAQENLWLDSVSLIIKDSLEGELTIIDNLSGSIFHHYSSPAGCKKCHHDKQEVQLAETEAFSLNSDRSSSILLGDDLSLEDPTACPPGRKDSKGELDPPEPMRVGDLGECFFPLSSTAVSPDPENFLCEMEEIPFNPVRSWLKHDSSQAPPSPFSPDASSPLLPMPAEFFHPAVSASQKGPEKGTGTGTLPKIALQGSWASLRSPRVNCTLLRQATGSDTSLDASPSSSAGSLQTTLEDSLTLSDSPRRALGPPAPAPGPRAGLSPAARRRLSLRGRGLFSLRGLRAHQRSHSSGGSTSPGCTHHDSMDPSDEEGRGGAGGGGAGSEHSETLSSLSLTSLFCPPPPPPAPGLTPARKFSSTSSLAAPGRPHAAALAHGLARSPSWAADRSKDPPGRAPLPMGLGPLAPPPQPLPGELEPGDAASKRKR
Cytochrome P450 3A4, sequence (P08684 whole entry): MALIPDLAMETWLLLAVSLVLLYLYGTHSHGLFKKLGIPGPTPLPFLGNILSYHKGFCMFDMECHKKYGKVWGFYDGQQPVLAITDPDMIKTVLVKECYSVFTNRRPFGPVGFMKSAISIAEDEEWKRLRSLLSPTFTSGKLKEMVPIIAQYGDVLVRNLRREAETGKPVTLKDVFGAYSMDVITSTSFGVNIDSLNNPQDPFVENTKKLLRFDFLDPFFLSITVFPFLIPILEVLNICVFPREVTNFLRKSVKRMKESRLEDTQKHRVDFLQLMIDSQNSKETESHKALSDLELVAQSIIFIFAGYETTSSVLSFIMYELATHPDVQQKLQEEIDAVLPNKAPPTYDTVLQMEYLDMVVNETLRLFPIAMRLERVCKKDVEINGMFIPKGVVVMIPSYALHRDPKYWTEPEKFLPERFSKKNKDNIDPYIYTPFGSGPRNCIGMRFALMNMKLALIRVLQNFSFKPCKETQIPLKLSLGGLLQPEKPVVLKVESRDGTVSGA

Activity [1]: 17 nM
activation at 10 µM [2]: 53%
remaining at 1 h [3]: 66%
SMILES: O=C1Nc2ccc(F)c(F)c2C(CCF)(c2ccc(F)cc2)N1CC(F)(F)F (centres undefined)

Activity [1]: 111 nM
SMILES: CCCCC1(C2CC2)c2cc(Cl)ccc2NC(=O)N1CC(F)(F)F (centres undefined)

Activity [1]: 3090 nM
SMILES: O=C1Nc2ccc(F)c(F)c2C(CCO)(c2ccc(F)cc2)N1CC(F)(F)F (centres undefined)

Activity [4]: 239 nM
Activity [1]: 61 nM
SMILES: CC[C@]1(c2ccc(F)cc2)c2cc(Cl)ccc2NC(=O)N1CC(F)(F)F

Activity [1]: 141 nM
SMILES: CCC1(c2ccc(F)c(F)c2)c2cc(Cl)ccc2NC(=O)N1CC(F)(F)F (centres undefined)

Activity [1]: 38 nM
activation at 10 µM [2]: 49%
SMILES: CCCC1(c2ccccc2)c2cc(F)ccc2NC(=O)N1CC(F)(F)F (centres undefined)

Activity [1]: 53 nM
activation at 10 µM [2]: 70%
SMILES: CCC1(c2ccc(F)cc2)c2c(ccc(F)c2F)N(CCOC)C(=O)N1CC(F)(F)F (centres undefined)

Activity [1]: 318 nM
SMILES: CCCC1(c2cccc(-c3ccnn3C)c2)c2cc(Cl)ccc2NC(=O)N1CC(F)(F)F (centres undefined)

Activity [1]: 50 nM
SMILES: CCC1(c2ccccc2)c2cc(F)ccc2NC(=O)N1CC(F)(F)F (single isomer, unassigned; 35A) [listing 1 of 2 here]

Activity [1]: 25 nM
activation at 10 µM [2]: 58%
SMILES: CCC1(c2ccc(F)cc2)c2cc(F)ccc2NC(=O)N1CC(F)(F)F (centres undefined)

Activity [4]: 590 nM
Activity [1]: 14 nM
SMILES: N#Cc1ccc([C@@]2(C3CC3)c3cc(Cl)ccc3NC(=O)N2CC(F)(F)F)cc1

Activity [1]: 42 nM
SMILES: O=C1Nc2ccc(Cl)cc2C(CCF)(c2ccc(F)cc2)N1CC(F)(F)F (single isomer, unassigned; 30A)

Activity [1]: 20 nM
SMILES: CCC1(c2ccccc2)c2c(ccc(F)c2F)NC(=O)N1CC(F)(F)F (single isomer, unassigned) [listing 2 of 2 here]

Activity [1]: 3740 nM
SMILES: CCC1(c2ccccc2)c2cc(F)ccc2NC(=O)N1CC(F)(F)F (single isomer, unassigned; 35B) [listing 2 of 2 here]

Activity [1]: 879 nM
SMILES: CCCC1(c2ccc(OC)cc2)c2cc(Cl)ccc2NC(=O)N1CC(F)(F)F (centres undefined)

Activity [1]: 71 nM
SMILES: CCC1(c2ccccc2)c2cc(Cl)ccc2NC(=O)N1CC(F)(F)F (single isomer, unassigned; 21A)

Ratio (Homo sapiens [7]): 1.2
half-life [8]: 5.9 h
fraction unbound [9]: 0.021
inhibition (INH) (Cytochrome P450 3A4): tde
Vd [10]: 9.8 L/kg
Vd [11]: 6.7 L/kg
fraction unbound (Homo sapiens [12]): 0.015
half-life [14]: 1.6 h
clearance [16]: 10.5 mL/min/kg
Activity [1]: 14 nM
clearance [17]: 55 mL/min/kg
activation at 10 µM [2]: 35%
bioavailability [18]: 15%
bioavailability [20]: 15%
Vd [21]: 3.6 L/kg
half-life [22]: 5.8 h
remaining at 1 h [3]: 68%
Ratio (Rattus norvegicus [23]): 1.5
clearance [24]: 23 mL/min/kg
SMILES: O=C1Nc2ccc(F)c(F)c2C(CC(F)F)(c2ccc(F)cc2)N1CC(F)(F)F (centres undefined)
Activity (Rattus norvegicus [6]): Active
Activity (Rattus norvegicus [13]): Active
Activity (Rattus norvegicus [15]): Active
inhibition in vivo at 10 mg/kg (Rattus norvegicus [19]): 70%

Activity [1]: 87 nM
SMILES: C=CCC1(c2ccccc2)c2cc(Cl)ccc2NC(=O)N1CC(F)(F)F (centres undefined)

Activity [1]: 132 nM
activation at 10 µM [2]: 61%
SMILES: CCC1(c2ccccc2)c2c(ccc(Cl)c2F)NC(=O)N1CC(F)(F)F (centres undefined)

Continued, molecule first:

SMILES: CCC1(c2ccccc2)c2cc(Cl)ccc2NC(=O)N1CC(F)(F)F (single isomer, unassigned; 21B)
Activity [1]: 3880 nM

SMILES: CCC1(c2ccccc2)c2c(ccc(F)c2F)NC(=O)N1CC(F)(F)F (single isomer, unassigned) [listing 1 of 2 here]
activation at 10 µM [2]: 48%

SMILES: CCCC1(c2ccc(F)cc2)c2cc(Cl)ccc2NC(=O)N1CC(F)(F)F (single isomer, unassigned; 24B)
Activity [1]: 1320 nM

SMILES: CCCC1(c2ccc(F)cc2)c2cc(Cl)ccc2NC(=O)N1CC(F)(F)F (single isomer, unassigned; 24A)
Activity [1]: 25 nM

SMILES: O=C1Nc2ccc(Cl)cc2C(CC(F)F)(c2ccc(F)cc2)N1CC(F)(F)F (single isomer, unassigned; 31B)
Activity [1]: 469 nM

SMILES: CCCC1(c2cccc(-c3nccs3)c2)c2cc(Cl)ccc2NC(=O)N1CC(F)(F)F (centres undefined)
Activity [1]: 62 nM

SMILES: CCC1(c2ccccc2)c2cc(F)ccc2NC(=O)N1CC(F)(F)F (single isomer, unassigned; 35A) [listing 2 of 2 here]
Activation [5]: 63%

SMILES: CCC1(c2ccc(F)cc2)c2c(ccc(F)c2F)NC(=O)N1CC(F)(F)F (centres undefined)
Activity [1]: 16 nM
activation at 10 µM [2]: 52%
remaining at 1 h [3]: < 1%

SMILES: CCC1(c2ccccc2)c2cc(F)ccc2NC(=O)N1CC(F)(F)F (single isomer, unassigned; 35B) [listing 1 of 2 here]
activation at 10 µM [2]: 74%

SMILES: CCCC1(c2ccc(F)cc2)c2c(ccc(F)c2F)NC(=O)N1CC(F)(F)F (centres undefined)
Activity [1]: 6 nM
activation at 10 µM [2]: 73%

SMILES: CCCC1(c2cccc(Oc3ccccn3)c2)c2cc(Cl)ccc2NC(=O)N1CC(F)(F)F (centres undefined)
Activity [1]: 73 nM

SMILES: O=C1Nc2ccc(Cl)cc2C(CC(F)F)(c2ccc(F)cc2)N1CC(F)(F)F (single isomer, unassigned; 31A)
Activity [1]: 60 nM

SMILES: CCC1(c2ccccc2)c2cc(Cl)ccc2NC(=O)N1C (centres undefined)
Activity [4]: 2170 nM
Activity [1]: 847 nM

SMILES: CCCC1(c2cccc(N3CCOCC3)c2)c2cc(Cl)ccc2NC(=O)N1CC(F)(F)F (centres undefined)
Activity [1]: 161 nM

SMILES: CC(C)(C)C1(c2ccccc2)c2cc(F)ccc2NC(=O)N1CC(F)(F)F (centres undefined)
Activity [1]: 757 nM
activation at 10 µM [2]: 44%

SMILES: CCCC1(c2cccc(OC)c2)c2cc(Cl)ccc2NC(=O)N1CC(F)(F)F (centres undefined)
Activity [1]: 171 nM

SMILES: CCC1(c2ccccc2)c2c(ccc(F)c2F)NC(=O)N1CC(F)(F)F (stereo in doubt; 36B)
Activity [1]: 2040 nM

SMILES: N#CC1(c2ccc(F)cc2)c2c(ccc(F)c2F)NC(=O)N1CC(F)(F)F (centres undefined)
Activity [1]: 290 nM

SMILES: CCC1(c2ccc(F)cc2)c2c(ccc(F)c2F)N(Cc2c(C)noc2C)C(=O)N1CC(F)(F)F (centres undefined)
Activity [1]: 1830 nM

SMILES: CCC1(c2ccccc2)c2c(F)ccc(F)c2NC(=O)N1CC(F)(F)F (centres undefined)
Activity [1]: 657 nM
activation at 10 µM [2]: 91%

SMILES: CCC1(c2ccccc2)c2c(F)cccc2NC(=O)N1CC(F)(F)F (centres undefined)
Activity [1]: 111 nM
activation at 10 µM [2]: 83%

SMILES: CCC(C)C1(C2CC2)c2cc(Cl)ccc2NC(=O)N1CC(F)(F)F (centres undefined)
Activity [1]: 447 nM

SMILES: O=C1Nc2ccc(Cl)cc2C(CCF)(c2ccc(F)cc2)N1CC(F)(F)F (single isomer, unassigned; 30B)
Activity [1]: 905 nM
